# Screening results as filed in PubChem BioAssay.
# In the library only some 2.4% were active in any assay of this set; here they are far more common.
# Ecoli rRNA inh = inhibitors of bacterial rRNA selective over humanized ribosomes; E. coli WT GFP vs humanized-ribosome RFP mutants, fluorescence, 24 h; hits give low values; DMSO median 0, no signal -100; GFP signal change (wild-type ribosome), % (test concentration not listed); hit rate 1.6% among 350,000; AID 720706;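 active = significant combined selectivity score with lowered wild-type GFP, culture density cut under 30%, mutant RFP and density less affected; inactive = any of these conditions unmet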
# EWS-Fli block = inhibitors of EWS/Fli oncoprotein transcriptional activity; A673 NR0B1-luciferase reporter, viability-normalised; inhibition, % at 12.6 µM; hit rate 0.67% among 350,000; AID 651661;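 active = mean inhibition of at least 50% after viability correction, with every replicate also passing that limit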;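 note: firefly luciferase signal divided by Alamar Blue viability fluorescence both relative to DMSO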
# E-selectin induc = E-selectin induction on HUVECs. activation, % at 7.58 µM. hit rate 0.37% among 260,000. AID 686992. P16581. HUVEC E-selectin immunofluorescence imaging; normalized: neutral wells 0, TNF-alpha wells 100;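 active = mean E-selectin-positive cell signal at least 10% of the positive control, reached in at least 60% of replicates, without over 20% cell loss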
# Target sequence (P16581 whole entry, looked up): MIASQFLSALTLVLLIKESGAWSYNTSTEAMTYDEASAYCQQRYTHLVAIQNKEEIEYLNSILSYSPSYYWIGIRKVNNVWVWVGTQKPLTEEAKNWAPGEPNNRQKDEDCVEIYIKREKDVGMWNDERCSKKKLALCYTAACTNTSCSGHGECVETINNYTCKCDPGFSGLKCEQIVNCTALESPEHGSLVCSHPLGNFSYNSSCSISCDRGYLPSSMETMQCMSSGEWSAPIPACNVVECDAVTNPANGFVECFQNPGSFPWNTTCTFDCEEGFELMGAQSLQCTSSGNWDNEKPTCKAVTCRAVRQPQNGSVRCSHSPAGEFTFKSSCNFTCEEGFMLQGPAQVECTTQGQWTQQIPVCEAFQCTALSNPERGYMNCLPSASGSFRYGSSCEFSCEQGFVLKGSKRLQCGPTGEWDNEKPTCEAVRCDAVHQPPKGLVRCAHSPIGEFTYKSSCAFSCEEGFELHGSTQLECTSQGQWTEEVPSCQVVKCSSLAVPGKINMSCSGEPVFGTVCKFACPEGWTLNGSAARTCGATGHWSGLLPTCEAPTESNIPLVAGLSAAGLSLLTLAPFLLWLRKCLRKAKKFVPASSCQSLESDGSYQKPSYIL
#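 System: HUVEC, human umbilical vein endothelial cells; quantity: 3,000 cells/well; buffer or medium: EGM-2 medium, gelatin-coated wells; dosing: single-point compound dose; detection: immunofluorescence imaging; evaluation: % PE-positive cells; benchmarks: TNF-alpha, DMSO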
# LGR2 inh = Drosophila LGR2 receptor signaling inhibition. inhibition, % at 9.99 µM. AID 720647. HEK293 LGR2, CRE-luciferase, bursicon-stimulated, 4 h. hit rate 0.35% among 380,000;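 active = drop in luminescence signal, shown as inhibition above about 50% in the replicate tests, limit read from the data, passing the limit was not always enough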;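 note: agonist challenge used bursicon conditioned medium at about half maximal strength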
# * marks the source's active call; other numbers are inactive results; nt = no result given.
SMILES,Ecoli rRNA inh,EWS-Fli block,E-selectin induc,LGR2 inh
CCCNC(=O)Nc1ccc2c(c1)C(=O)N(C)C[C@H](OC)[C@H](C)CN(Cc1ccccc1)[C@@H](C)CO2,-1.6,-7.7,-0.3,-3.8
O=C(O)c1ccc(S(=O)(=O)N(Cc2ccc(F)cc2)C2CCCCC2)cc1,-22.2*,10.2,nt,nt
CC(=O)Nc1ccc2c(c1)CC(=O)N(C)C[C@@H](C)[C@@H](CN(C)C)O2,1.4,nt,nt,nt
C[C@H](NC(=O)C[C@H]1CC[C@H](NC(=O)c2cccnc2)[C@H](CO)O1)c1ccccc1,0.5,3.8,0.5,5.4
O=C(c1ccccc1)c1ccc(-c2ccc(O)cc2)cc1,-28.3*,46.8,0.4,-37.4
CO[C@@H]1CN(C)C(=O)c2cc(NC(=O)c3cc(C)on3)ccc2OC[C@@H](C)NC[C@@H]1C,1.9,0.4,-0.1,8.1
C[C@@H]1CCCCO[C@H](CN(C)Cc2ccc3c(c2)OCO3)[C@H](C)CN([C@H](C)CO)C(=O)c2cc(NC(=O)Nc3ccccc3)ccc2O1,-3.1,2.2,0.2,-31.4
C[C@H](CO)N1C[C@H](C)[C@H](CN(C)S(=O)(=O)c2ccc(Cl)cc2)Oc2ccc(NC(=O)Cc3ccccc3)cc2C1=O,0.9,1.0,36.3*,5.9
CC(=O)Nc1cccc(C(=O)/C=C/c2ccc(Br)cc2)c1,-18.3,17.9,nt,60.2*
C[C@H](CO)N1C[C@H](C)[C@H](CN(C)Cc2ccc(Oc3ccccc3)cc2)Oc2ccc(NC(=O)Nc3ccc(C(F)(F)F)cc3)cc2C1=O,4.7,56.0*,2.2,3.3
Cc1nc([N+](=O)[O-])c(Br)n1CC(=O)c1ccc(F)cc1,-32.8*,15.4,-0.2,24.3
C[C@H](CO)N1C[C@H](C)[C@H](CN(C)S(=O)(=O)c2ccc(Cl)cc2)Oc2ccc(NC(=O)CCC(F)(F)F)cc2CC1=O,-4.0,59.1*,0.7,23.7
Nc1ccc(OCc2ccccc2)cc1,3.4,-10.7,nt,-42.2
CCN(c1ccc(OC)cc1)S(=O)(=O)c1ccc2c(c1)NC(=O)CS2,-27.2*,nt,nt,-33.6
N/C(=N\OC(=O)Cc1ccccc1)c1ccccc1Cl,-17.4*,-60.1,-0.1,-100.9
COc1cccc(-n2c(SCC(=O)NCC3CCCO3)nc3c([nH]c4ccccc43)c2=O)c1 (stereo unspecified),-24.2*,10.5,-0.8,-10.5
O=C(c1ccc(F)cc1)N1CC[C@@H]2[C@H]1c1cc(C3=CCCCC3)ccc1N[C@@H]2CO,-10.5,10.1,0.5,2.5
Cc1ccc(S(=O)(=O)Nc2ccc3c(c2)C(=O)N([C@H](C)CO)C[C@@H](C)[C@H](CN(C)C(=O)Nc2ccc(F)cc2)OCCCC[C@@H](C)O3)cc1,1.3,12.2,nt,-22.6
COc1ccc(CCN2C(=O)c3ccccc3C2c2nnnn2Cc2ccccc2)cc1OC (stereo unspecified),-20.7*,2.4,1.9,2.7
C[C@@H]1CN([C@@H](C)CO)C(=O)c2cc(NC(=O)c3ccncc3)ccc2O[C@@H](C)CCCCO[C@@H]1CN(C)C(=O)CCC(F)(F)F,nt,-10.0,nt,nt
O=C(C[C@H]1CC[C@@H](NC(=O)c2ccccc2)[C@@H](CO)O1)Nc1ccc(-c2ccccc2)cc1,-4.1,7.8,-0.4,3.9
Cc1cccc(C)c1-n1nnnc1-c1nc2cc3ccccc3cc2[nH]c1=O,-10.6,54.2*,-2.4,-8.7
CCO[C@H]1OC(C(=O)N2CCN(Cc3ccccc3)CC2)=C[C@@H](c2ccccc2)[C@@H]1CCCO,-32.0*,16.2,0.7,1.7
C[C@H](CO)N1C[C@H](C)[C@@H](CN(C)Cc2ccccc2)Oc2ncc(-c3ccccc3F)cc2C1=O,1.7,-17.0,0.1,3.1
COc1ccc(CC(=O)Nc2cccc(-c3nnc(-c4ccccc4)o3)c2)cc1OC,16.6,nt,nt,102.6*
C[C@H]1CN([C@@H](C)CO)C(=O)Cc2cc(NC(=O)CCC(F)(F)F)ccc2O[C@H]1CN(C)S(=O)(=O)c1ccc(Cl)cc1,-1.0,55.9*,0.7,4.8
COc1ccc(NC(=O)CN(C)S(=O)(=O)c2ccc3[nH]c(=O)oc3c2)cc1,-2.1,nt,13.3,-9.9
COc1cccc(/C=N/NC(=O)c2[nH]nc3c2CCc2ccccc2-3)c1,-37.1*,48.8,2.4,-20.2
CNC[C@@H]1Oc2c(NC(=O)NC(C)C)cccc2C(=O)N(C)C[C@@H]1C,2.0,nt,nt,nt
CCNC(=S)N1CCN(c2nc(-c3ccc(F)cc3)cs2)CC1,3.9,-2.0,-0.2,-7.4
